For test [1], the target named is N-acylethanolamine-hydrolyzing acid amidase (Rattus norvegicus) (UniProt Q5KTC7). The experiment in a line: Inhibition of N-palmitoylethanolamine-selective acid amidase (NPAA) from rat lung homogenates at 100 uM.
The target in test [2] is T1, Fatty-acid amide hydrolase 1 (Rattus norvegicus) (UniProt P97612).
T1 sequence (whole entry): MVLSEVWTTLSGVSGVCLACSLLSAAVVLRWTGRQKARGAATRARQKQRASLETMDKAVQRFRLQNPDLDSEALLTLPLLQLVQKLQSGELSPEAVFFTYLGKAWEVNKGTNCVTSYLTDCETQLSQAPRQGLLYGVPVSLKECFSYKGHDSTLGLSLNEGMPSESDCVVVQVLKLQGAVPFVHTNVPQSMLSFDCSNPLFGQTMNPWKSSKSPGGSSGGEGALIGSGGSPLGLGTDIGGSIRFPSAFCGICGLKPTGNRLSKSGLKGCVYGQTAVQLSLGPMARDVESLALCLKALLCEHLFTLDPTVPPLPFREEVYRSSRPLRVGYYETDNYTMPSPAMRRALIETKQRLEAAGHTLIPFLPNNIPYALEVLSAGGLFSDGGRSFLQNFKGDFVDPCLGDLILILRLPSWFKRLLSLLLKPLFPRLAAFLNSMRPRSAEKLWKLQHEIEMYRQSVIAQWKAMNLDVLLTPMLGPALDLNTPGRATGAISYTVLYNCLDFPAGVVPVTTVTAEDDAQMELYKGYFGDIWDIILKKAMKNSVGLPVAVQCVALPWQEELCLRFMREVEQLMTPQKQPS
The experiment in a line: Inhibition of fatty acid amide hydrolase (FAAH) from rat brain homogenates at 100 uM. It counts as tissue-based. Put shortly: (§1)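 Hydrolysis of [3H]-anandamide by rat brain homogenate was measured at assay pH 7.6. Compound was mostly tested over 0.5–100 μM, and percent inhibition is given at 10 and 100 μM. A value below 0 means activity remaining exceeded 100%.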

In test [3] the target is Cannabinoid receptor 1 (Homo sapiens) (UniProt P21554). The experiment in a line: Binding affinity against human Cannabinoid receptor 1 using CHO-hCB1 transfected cell membrane and [3H]CP-55940 as radioligand at 10 uM. Put shortly: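 Membranes from CHO cells transfected with human CB1 were incubated with 1 nM [3H]-CP55,940 and test compound at 10 μM. Nonspecific binding was defined with 10 μM HU-210. The value is percent inhibition of specific radioligand binding.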
Chain of Cannabinoid receptor 1 (Homo sapiens) (P21554 whole entry): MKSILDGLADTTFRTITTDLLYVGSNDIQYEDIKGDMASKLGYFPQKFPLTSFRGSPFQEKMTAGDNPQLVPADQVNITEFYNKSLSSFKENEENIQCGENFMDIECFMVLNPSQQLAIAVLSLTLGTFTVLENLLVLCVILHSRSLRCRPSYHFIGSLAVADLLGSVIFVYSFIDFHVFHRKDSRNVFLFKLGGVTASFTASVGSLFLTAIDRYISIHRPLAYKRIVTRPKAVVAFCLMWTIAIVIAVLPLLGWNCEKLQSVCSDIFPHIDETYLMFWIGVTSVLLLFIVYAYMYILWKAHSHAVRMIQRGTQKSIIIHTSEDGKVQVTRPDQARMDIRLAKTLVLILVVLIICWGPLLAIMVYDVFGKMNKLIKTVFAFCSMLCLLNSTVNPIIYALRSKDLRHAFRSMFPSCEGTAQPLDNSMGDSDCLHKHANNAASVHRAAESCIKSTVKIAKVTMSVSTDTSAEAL

Test [4] addresses Cannabinoid receptor 2 (Homo sapiens) (UniProt P34972). The experiment in a line: Binding affinity against human CB2 receptor by using CHO-hCB2 transfected cell membrane [3H]WIN-55212-2 as radioligand at 10 uM. Put shortly:
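Membranes from CHO cells transfected with human CB2 were incubated with 1 nM [3H]-WIN55,212-2 and test compound at 10 μM. Nonspecific binding was defined with 10 μM HU-210. The value is percent inhibition of specific radioligand binding.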

Test [5] concerns the target T1, Fatty-acid amide hydrolase 1 (Rattus norvegicus). The experiment in a line: Inhibition of fatty acid amide hydrolase (FAAH) from rat brain homogenates at 10 uM. It counts as tissue-based. Put shortly:
as §1

For test [6] the target is unchanged. The experiment in a line: Compound was tested for the inhibition of fatty acid amide hydrolase from rat brain homogenates at 10 uM in buffer A of pH 6 by using 10 uM [3H]ethanolamine-labeled anandamide as substrate. Put shortly:
(§2)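 The rat brain homogenate FAAH assay used 10 μM [3H]-ethanolamine-labeled anandamide as substrate. Protein was 10 μg per assay at pH 6 and 3 μg at pH 9. Buffer A was 10 mM Tris-HCl and 1 mM EDTA with fatty acid-free BSA. Buffer B was 125 mM Tris, 1 mM EDTA, 0.2% glycerol, 0.02% Triton X-100 and 0.4 mM HEPES, without BSA. pH was adjusted with NaOH or HCl. Compounds were tested at 10, 30 and 100 μM. The value is percent inhibition.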

The target is the same in test [7]. The experiment in a line: Compound was tested for the inhibition of fatty acid amide hydrolase from rat brain homogenates at 10 uM in buffer A of pH 6 by using 100 uM [3H]ethanolamine-labeled anandamide as substrate. It counts as tissue-based.
The test system of test [8] is RBL-2H3. Kind of test: Compound was tested for the inhibition of [3H]anandamide Uptake in RBL-2H3 cells at 30 uM. Type of test: functional. To be noted: Rattus norvegicus. An outline of the steps: (§3)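 RBL-2H3 cells (passage 38) were preincubated with compound (10, 30 or 100 μM). They were then exposed to 2 μM [3H]-arachidonoyl-labeled anandamide for 8 min. Uptake was taken as accumulation in cell wells minus parallel cell-free wells. 200 μM AM404 served as positive control in every assay. The value is percent inhibition of uptake.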

Test [9] concerns the target T1, Fatty-acid amide hydrolase 1 (Rattus norvegicus). The experiment in a line: Compound was tested for the inhibition of fatty acid amide hydrolase from rat brain homogenates at 10 uM in buffer B of pH 6 by using 100 uM [3H]ethanolamine-labeled anandamide as substrate. Type of test: tissue-based.
For test [10] the target is unchanged. Kind of test: Compound was tested for the inhibition of fatty acid amide hydrolase from rat brain homogenates at 10 uM in buffer A of pH 6 by using 30 uM [3H]ethanolamine-labeled anandamide as substrate. Type of test: tissue-based.
The target is the same in test [11]. Kind of test: Compound was tested for the inhibition of fatty acid amide hydrolase from rat brain homogenates at 10 uM in buffer B of pH 9 by using 100 uM [3H]ethanolamine-labeled anandamide as substrate. Type of test: tissue-based.
For test [12], the system named is RBL-2H3. Kind of test: Compound was tested for the inhibition of [3H]anandamide Uptake in RBL-2H3 cells at 10 uM. It counts as functional. The settings on record: Rattus norvegicus. Put shortly:
as §3

For test [13], the target named is T1, Fatty-acid amide hydrolase 1 (Rattus norvegicus). The experiment in a line: Compound was tested for the inhibition of fatty acid amide hydrolase from rat brain homogenates at 10 uM in buffer A of pH 9 by using 10 uM [3H]ethanolamine-labeled anandamide as substrate. It counts as tissue-based. An outline of the steps: as §2
Test [14] concerns RBL-2H3. Kind of test: Compound was tested for the inhibition of [3H]anandamide Uptake in RBL-2H3 cells at 100 uM. It counts as functional. To be noted: Rattus norvegicus. An outline of the steps: as §3
The target in test [15] is T1, Fatty-acid amide hydrolase 1 (Rattus norvegicus). The experiment in a line: Compound was tested for the inhibition of fatty acid amide hydrolase from rat brain homogenates at 10 uM in buffer B of pH 9 by using 10 uM [3H]ethanolamine-labeled anandamide as substrate. Type of test: tissue-based. Put shortly: as §2
The target is the same in test [16]. Kind of test: Compound was tested for the inhibition of fatty acid amide hydrolase from rat brain homogenates at 10 uM in buffer A of pH 9 by using 30 uM [3H]ethanolamine-labeled anandamide as substrate. It counts as tissue-based.
For test [17] the target is unchanged. The experiment in a line: Compound was tested for the inhibition of fatty acid amide hydrolase from rat brain homogenates at 10 uM in buffer A of pH 9 by using 100 uM [3H]ethanolamine-labeled anandamide as substrate. It counts as tissue-based.
Test [18] has the same target. Kind of test: Compound was tested for the inhibition of fatty acid amide hydrolase from rat brain homogenates at 10 uM in buffer B of pH 6 by using 10 uM [3H]ethanolamine-labeled anandamide as substrate. Type of test: tissue-based. Put shortly:
as §2

The species entered for test [19] is Rattus norvegicus. The experiment in a line: Compound was tested for the inhibition of N-palmitoylethanolamine-selective acid amidase (NPAA) from rat lung homogenates at 100 uM. Put shortly:
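Enzyme (12 μg protein) was solubilized from the 12 000 × g pellet of rat lung homogenate. It was incubated with 100 μM [14C]-N-palmitoylethanolamine (10 000 cpm) and 100 μM compound for 30 min at 37 °C. Buffer was 50 mM citrate–sodium phosphate, pH 5.0, with 3 mM DTT and 0.1% Triton X-100. Radioactivity was read by imaging scan. The value is percent inhibition.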

This passage reports inhibition results from ChEMBL document CHEMBL1145119, “Esters, retroesters, and a retroamide of palmitic acid: pool for the first selective inhibitors of N-palmitoylethanolamine-selective acid amidase” (J Med Chem, 2003).

Chain of Cannabinoid receptor 2 (Homo sapiens) (P34972 whole entry): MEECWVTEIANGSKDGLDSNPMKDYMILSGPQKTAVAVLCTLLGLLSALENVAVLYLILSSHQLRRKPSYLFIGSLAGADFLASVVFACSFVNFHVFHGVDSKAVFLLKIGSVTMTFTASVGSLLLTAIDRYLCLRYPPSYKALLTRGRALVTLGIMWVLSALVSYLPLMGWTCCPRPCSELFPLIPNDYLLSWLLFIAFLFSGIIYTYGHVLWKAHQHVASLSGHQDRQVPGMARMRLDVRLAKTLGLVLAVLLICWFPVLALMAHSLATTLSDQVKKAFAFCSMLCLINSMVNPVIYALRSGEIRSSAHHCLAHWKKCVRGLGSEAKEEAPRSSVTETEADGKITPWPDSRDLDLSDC
Chain of N-acylethanolamine-hydrolyzing acid amidase (Rattus norvegicus) (Q5KTC7 whole entry, looked up): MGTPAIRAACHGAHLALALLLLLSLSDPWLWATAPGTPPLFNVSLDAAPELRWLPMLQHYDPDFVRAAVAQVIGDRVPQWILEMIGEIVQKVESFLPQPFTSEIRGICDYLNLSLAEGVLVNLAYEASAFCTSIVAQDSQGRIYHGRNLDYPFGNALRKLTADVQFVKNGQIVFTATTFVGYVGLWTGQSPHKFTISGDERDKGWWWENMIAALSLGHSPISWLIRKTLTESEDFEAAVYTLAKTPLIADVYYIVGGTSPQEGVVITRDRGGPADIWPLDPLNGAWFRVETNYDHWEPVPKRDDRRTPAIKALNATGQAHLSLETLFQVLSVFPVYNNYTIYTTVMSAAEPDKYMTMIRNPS

For `CCCCCCCCCCCCCCCC(=O)NC1CCCCC1`, the inhibition in test [1] was 23%; in test [2], 11%; in test [3] it was 34%; in test [4] it was 8%; in test [5] it was 8%.

Take `CCCCCCCCCCCCCCCC(=O)OC(C)(C)C`: the inhibition in [1] was 23%; in test [2] it was less than 0%; in [3], 14%; in test [4], 14%; in [5], less than 0%.

Consider `CCCCCCCCCCCCCCCC(=O)NC(C)C`, for which the inhibition in [1] came out at 25%; in test [2], 52%; in test [3] it was 25%; in test [4], 12%; in test [5], 30%.

Turning to `CCCCCCCCCCCCCCCC(=O)OC(C)C`, the inhibition in [1] is 44%; in test [2] it was less than 0%; in [3], 8%; in test [4] it was 0.5%; in test [5], less than 0%.

Take `CCCCCCCCCCCCCCCC(=O)OCc1ccccc1`: the inhibition in [1] stood at 50%; in test [2] it was 24%; in test [3], 5%; in test [4] it was 5%; in [5] it was 6%.

`CCCCCCCCCCCCCCCCOC(C)=O`: the inhibition in [1] is 68%; in test [2], less than 0%; in [3] it was 10%; in test [4], 9%; in [5], less than 0%.

Turning to `CCCCCCCCCCCCCCCC(=O)NCCO`, the inhibition in test [1] worked out at 34%; in test [2], 68%; in test [3] it was 24%; in [4], 14%; in test [5], 49%.

Consider `CCCCCCCCCCCCCCCC(=O)OC1CCCCC1` [CYCLOHEXYL PALMITATE], for which the inhibition in [6] was found to be 8%; in [7] it was 37%; in test [1], 84%; in [9] it was 51%; in test [10] it was 2%; in test [11], 46%. Besides, the inhibition was found to be 5% in test [13]; 36% in [2]; 14% in test [3]; 6% in test [4]; 12% in test [15]; 6% in test [5]. Also, the results for the inhibition in test [16], in [17] and in [18] were 17%, 12% and 20%, respectively. The inhibition at 30 µM in test [8] is 16%. The inhibition at 10 µM in test [12] was 5%. In test [14], this compound had an inhibition at 100 µM of 29%.

Take `C=CCOC(=O)CCCCCCCCCCCCCCC`: the inhibition in [1] stood at 48%; in test [2], 36%; in [3], 2%; in [4], 1%; in test [5] it was 16%.

Regarding `CCCCCCCCCCCCCCCC(=O)OCCBr`, the inhibition is 45% in test [1]; 31% in test [2]; 2% in test [3]; 2% in test [4]; 19% in test [5].

Take `CCCCCCCCCCCCCCCC(=O)NC`: the inhibition in [1] was 30%; in test [2] it was 68%; in [3], 3%; in test [4], 8%; in [5], 35%.

On to `CCCCCCCCCCCCCCCC(=O)OCCCl`, for which the inhibition came to 55% in test [1]; 45% in test [2]; 14% in test [3]; 6% in test [4]; 27% in test [5].

As for `CCCCCCCCCCCCCCCCOC(=O)CC` [HEXADECYLPROPIONATE], the inhibition in [6] is 2%; in [7], less than 0%; in [1], 71%; in test [9] it was less than 0%; in test [10], less than 0%; in test [11], less than 0%. Besides, the inhibition in [13] was 26%; in [2], less than 0%; in test [3] it was 12%; in test [4], 2%; in test [15], less than 0%; in test [5], less than 0%. In addition, the results for the inhibition in test [16], in test [17] and in [18] were 21%, 4% and 5%, respectively. This compound also yielded an inhibition at 30 µM in test [8] of 12%. Besides, testing at 10 µM in test [12] gave an inhibition of 11%. Further, 100 µM produced 15% inhibition in [14].

Turning to `CCCCCCCCCCCCCCCC(=O)OC`, the inhibition came out at 64% in test [19]; 69% in [2]; 11% in test [3]; 14% in test [4]; 18% in test [5].

As to `CCCCCCCCCCCCCCCNC(=O)CCO`, the inhibition was 8% in test [6]; 2% in [7]; 77% in test [1]; 16% in [9]; less than 0% in [11]; 20% in test [13]. In addition, the inhibition in [2] was 8%; in [3], 4%; in test [4], 3%; in test [15], 6%; in test [5] it was less than 0%; in test [16], 5%. Moreover, the values for the inhibition in test [17] and in test [18] were 7% and 11%, respectively. Moreover, the inhibition at 30 µM in [8] was 13%. The same compound gave an inhibition at 10 µM in [12] of 8%. The compound further gave an inhibition at 100 µM in test [14] of 28%.
